PfM18AAP inh: blocks P. falciparum M18 aspartyl aminopeptidase; recombinant PfM18AAP, H-Glu-NHMec fluorogenic cleavage; inhibition, % at 7.35 µM; 1.2% of 290,000 active;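 active = inhibition above the campaign mean inhibition over all tested compounds plus 3 SD, cut at about 28% in these data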;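 note: 0% = plate median of test compound wells and 100% = 2 mM ZnCl2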
HTR2A ag: mouse HTR2A agonism via beta-arrestin recruitment | P35363 | CHO-K1 mHTR2A beta-arrestin complementation, luminescence; percent of 30 µM serotonin response | activation, % at 7.6 µM | 0.66% of 360,000 active | AID 624169;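 active = activation above a run cutoff, the mean activation of all tested compounds plus 3 SD, cut at about 14% in these data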;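 note: 0% = plate median of compound wells and 100% = 30 µM serotonin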
Target sequence (P35363 whole entry, looked up): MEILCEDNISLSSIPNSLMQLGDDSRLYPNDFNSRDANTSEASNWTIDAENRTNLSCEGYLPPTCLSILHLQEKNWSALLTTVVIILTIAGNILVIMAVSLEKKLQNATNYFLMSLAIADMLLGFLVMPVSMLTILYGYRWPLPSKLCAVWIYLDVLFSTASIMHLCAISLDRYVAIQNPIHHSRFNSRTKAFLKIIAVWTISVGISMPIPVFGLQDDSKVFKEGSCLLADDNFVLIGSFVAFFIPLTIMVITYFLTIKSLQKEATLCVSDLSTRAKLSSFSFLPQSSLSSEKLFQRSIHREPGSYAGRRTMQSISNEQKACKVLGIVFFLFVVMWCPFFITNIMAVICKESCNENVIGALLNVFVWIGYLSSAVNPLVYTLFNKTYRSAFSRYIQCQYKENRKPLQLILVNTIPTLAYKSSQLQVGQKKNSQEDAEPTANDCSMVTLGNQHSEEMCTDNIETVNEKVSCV
NRP1-CendR mod: NRP-1/CendR interaction modulation | inhibition, % at 25 µM | AID 602438 | 0.85% of 360,000 active | O14786 | FAM-RPARPAR peptide binding to NRP-1, fluorescence polarization;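 active = inhibition or corrected inhibition above about 18%, plus a signal ratio from 0.5 to 1.5, limit read from the data, passing the limit was not always enough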
Arr AP2 block: human beta-arrestin and AP2 interaction inhibition | FITC-arrestin peptide / GST-AP2 beads, flow cytometry; AP2 beta2 appendage carries R879A mutation | AID 504490 | inhibition, % at 10 µM | 0.31% of 340,000 active;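 active = inhibition above a set limit, near 3 SD of compounds lacking own fluorescence, cut at about 54% in these data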;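 note: plate controls were DMSO wells for no effect and 5 µM unlabelled arrestin peptide for full effect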
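Material – AP2 appendage R879A on GSH beads · Buffer or medium – PBS with 0.05% Tween 20 and 0.1% BSA · Probe or stimulus – fluorescein-tagged arrestin peptide at 50 nM final · Incubation – compound with beads 12 min RT, then probe 1 h RT · Detection – high-throughput flow cytometry of beads, ex 488, em 535 nm · Evaluation – percent response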
sPLA2-III inh: Inhibits HGIII-sPLA2 liposome hydrolysis, primary screen; Q9NZ20; QFRET BODIPY PC-A2 liposome hydrolysis, fluorescence; inhibition, % at 12.2 µM; 0.56% of 370,000 active; AID 743126;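 active = inhibition above mean plus 3 SD of compounds lying within the high and low control bounds, cut at about 19% in these data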;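 note: 0% = median of test compound wells and 100% = no enzyme DMSO wells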
Lipid droplet: modulators of hepatic lipid droplet formation | AML12 mouse hepatocytes, oleate lipid droplets, BODIPY imaging | inhibition, % at 6.5 µM | 0.4% of 240,000 active;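 active = lipid droplet intensity inhibited by at least 50%, with more than 500 cells counted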
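Material – AML12 mouse liver cells · Also added – oleate loading, 100 µM · Compound dosing – 6.5 µM single-point dosing · Times – overnight treatment with compound plus oleate · Measured by – fluorescence imaging, 20x objective, two fields per well · Read-out – percent inhibition of filter-corrected integrated lipid droplet intensity per well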
* = called active by the depositor; / = no result shown. An excerpt weighted towards active compounds, which were near 3.3% of everything screened.

SMILES	PfM18AAP inh	HTR2A ag	NRP1-CendR mod	Arr AP2 block	sPLA2-III inh	Lipid droplet
COc1ccc(C(=O)c2cnc(/N=C/N(C)C)s2)cc1	7	3	32*	12	3	-6
COc1ccc(Oc2c(C=O)c3ccccc3n2C)cc1	9	5	26*	-3	1	/
CC(C)CN(C(=O)CN(C)C(=O)c1ccco1)c1c(N)n(CC(C)C)c(=O)[nH]c1=O	/	4	15	23	0	/
C(=N\Nc1nc(Nc2ccccc2)nc(N2CCOCC2)n1)/c1c[nH]c2ccccc12	5	/	/	/	-23	/
COc1ccc(C(=O)NCc2nnc(SCC(=O)Nc3cc(C)on3)o2)cc1OC	30*	7	-14	5	5	26
COCC(=O)OC1CCn2c1nc1c2C(=O)C(C)=C(NC(C)=O)C1=O (stereo not drawn)	/	10	45*	10	-5	/
O=C(CSCc1nc2c(nnn2Cc2ccc(F)cc2)c(=O)[nH]1)Nc1cccc(C(F)(F)F)c1	-2	-7	2	6	-16	-34
COC(=O)c1ccc(Cn2nc(C)c(Br)c2C)cc1	-1	4	12	7	1	-21
Cc1cc(C(=O)CSc2nnc(N)s2)c(C)n1C1CC1	/	1	-4	2	9	/
Clc1cccc(N2CCN(CCCN3CCN(c4ccccc4)CC3)CC2)c1	/	5	10	0	-4	/
Oc1ccc(/C=N/N2CCN(C3c4ccccc4-c4ccccc43)CC2)cc1	1	-3	21*	-3	-3	21
c1ccc(OCCOCCOc2ccccc2)cc1	/	4	13	39	5	/
O=C(N[C@@H](Cc1cccnc1)C(=O)N1CCC[C@H]1C(=O)NCCc1ccccc1Cl)c1ccccc1	/	/	/	/	-1	/
C/C(=N\NC(=O)c1c(C)nc2ccccn12)c1ccc(O)cc1O	29*	5	-20	-2	12	-6
O=S1(=O)c2ccc(N3CCSCC3)cc2Oc2ccccc2CN1Cc1cn(Cc2ccc(F)cc2)nn1	/	/	/	/	4	/
CCOC(=O)C1=C(C(=O)OCC)C2N(Cc3ccccc3)c3ccccc3[C@@]23C[C@@H](C(=O)OC)N(S(=O)(=O)c2ccc(C(F)(F)F)cc2)C3=N1 (stereo partly drawn)	/	/	/	/	-3	/
COC(=O)c1ccc(C)c(NC(=O)Cc2coc3cc(OC)ccc23)c1	3	1	32*	5	-6	/
O=c1[nH][nH]c(=S)n1C1CCCCC1	58*	/	/	/	/	-7
COc1cccc(OC)c1OCCN(C)C	31*	-1	14	-12	1	-10
CC1(C(=O)Nc2cnc3ccccc3c2)CCN1Cc1cc2ccccc2o1 (stereo not drawn)	/	-3	-4	/	-7	/
CC(=O)C1(C(=O)NC2CCCC2)CC(c2ccccc2C(F)(F)F)=NO1 (stereo not drawn)	/	/	/	/	-7	/
Fc1ccc(-n2c(-c3ccco3)n[nH]c2=S)cc1	16	3	17	-12	15	4
NCCCC[C@H]1CN=C(N)N1CCc1cccc2ccccc12	/	-2	9	-5	-8	/
O=C(COc1ccc(Cl)cc1Cl)N1CCN(C(=O)c2ccco2)CC1	3	2	4	-4	-2	3
COC(=O)c1cc2ccc(OC)c(OC)c2c(=O)s1	4	1	27*	-2	3	0
SMILES	PfM18AAP inh	HTR2A ag	NRP1-CendR mod	Arr AP2 block	sPLA2-III inh	Lipid droplet
Cc1noc(C)c1C(=O)OCC(=O)NCc1ccccc1	/	3	24*	-9	-4	/
O=C(CSc1nnc(-c2cccs2)n1Cc1ccccc1)NCc1ccc2c(c1)OCO2	-8	-2	24*	-18	-1	-24
CC[C@@H](C)CN1C(=O)N[C@@H](CCc2ccccc2)C(C(C)=O)=C1C	/	1	28*	0	10	/
CCOC(=O)/C=C1\NC(=O)CS1	3	7	28*	-4	-3	10
C=C1c2ccccc2S(=O)(=O)N(Cc2ccccc2)C1COCc1ccccc1 (stereo not drawn)	/	-10	28*	3	-5	-1
Cc1cc2c(C)nc(N/N=C/c3ccc([N+](=O)[O-])cc3)nc2o1	30*	2	-31	19	0	5
COC(=O)c1cc2c(c3c4cc(F)ccc4n(S(=O)(=O)c4cccc(C)c4)c13)C(=O)N(Cc1ccco1)C2	/	/	/	/	1	/
Nc1ccc(O)c2c1C(=O)c1ccccc1C2=O	0	-6	34*	2	1	28
O=C(Nc1nc(-c2ccc(Cl)cc2Cl)cs1)c1ccc(OCC2CCCO2)cc1 (stereo not drawn)	1	2	2	3	4	77*
CN[C@H]1C[C@H]2c3cc(-c4ccccc4)ccc3CCN2C(=O)[C@H]1[C@H](C)O	/	-3	0	/	-5	/
CC(C)=CCNc1ncnc2c1c(C#N)cn2C1OC(CO)C(O)C1O (stereo not drawn)	/	-3	26*	2	0	/
CC(C)C(N)c1csc(NC(=O)Nc2cccc(C(F)(F)F)c2)n1 (stereo not drawn)	/	-7	24*	/	13	/
O=C(CC(O)(CC(=O)OCc1ccccc1)C(=O)OCc1ccccc1)OCc1ccccc1	/	-3	5	7	-20	/
Cc1cc(CNC(=O)CC2C(=O)NCCN2CC(C)(C)C)nn1C (stereo not drawn)	-8	6	12	-2	0	9
COc1ccc(S(=O)(=O)NC(=O)C2(C)CCN2C(=O)Cc2ccccc2Cl)cc1 (stereo not drawn)	/	6	-6	/	0	/
Cc1ccc(CNC(=O)CS(=O)(=O)CC(=O)O)cc1	-7	6	21*	-4	2	-3
CCCCN1C(=O)c2ccccc2NC1c1ccc(OC)c(COc2ccc(NC(C)=O)cc2)c1 (stereo not drawn)	/	/	/	/	-8	/
CC(C)(C)SC(=O)C[C@@H]1NS(=O)(=O)OC2CCCCC21 (stereo partly drawn)	6	-2	8	27	-2	-14
C[C@@H](NC(=O)c1[nH]cnc1C(=O)Nc1cccc(Cl)c1)c1ccccc1	/	-2	26*	4	2	/
O=C1c2ccc(Cl)cc2S(=O)(=O)c2cccc(C(=O)N3CCC(Cc4ccccc4)CC3)c21	/	2	26*	-4	7	/
CN1CCCC(OC(=O)c2cccc(Cl)c2)C1 (stereo not drawn)	-2	-4	30*	9	2	-7
CCN(c1cccc(C)c1)S(=O)(=O)c1ccc(-n2cccn2)cc1	-3	5	22*	29	-9	-6

Source: PubChem BioAssay
